Read-outs that look alike come from different tables or passages of the source. One block for each molecule: values may come before it.
Assays:
[1] = Adverse events commonly associated with hypercalcemia, Fracture Prevention Trial; format: in vivo, postmenopausal women with osteoporosis; details: teriparatide 20 μg/day; overall cohort (n = 541)
Outline: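 Events typical of hypercalcemia were collected throughout the trial in women randomized to once-daily subcutaneous teriparatide or placebo. They were tabulated for the whole teriparatide cohort and for the subset whose 4–6 h postdose serum calcium exceeded 10.6 mg/dl.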

serum calcium [2] = details: rats; subcutaneous injections every hour for six injections; cited from earlier work
[3] = cited from earlier work
serum calcium [4] = assay: Serum calcium pharmacodynamic response to teriparatide; format: in vivo, postmenopausal women with osteoporosis; details: for predose serum calcium, mean ± SE: samples 16–24 h postdose
Outline: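 Unadjusted total serum calcium measured in all patients at baseline and 4–6 h postdose at months 1, 3, 6, 12, 18 and 24, at three laboratories using identical, cross-calibrated methods. Samples falling 16–24 h postdose served as predose values.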

[5] = Population pharmacokinetics of teriparatide after subcutaneous injection; format: in vivo, postmenopausal women with osteoporosis
Outline: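 Serum drug levels measured in a 360-patient subset at months 1, 3, 6, 12 and 18, one sample per visit within a 0–30 min, 30 min–1 h, 1–2 h, 2–3 h or 3–4 h postdose window. Serum stored at -70°C; two-site immunoradiometric assay using bead-bound capture and 125I-labelled detection antibodies to PTH 1–34. Standard curve 9.8–20,000 pg/ml; quantifiable range 50–2,000 pg/ml; accuracy and precision ±20%.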

[6] = cited from earlier work; remark: listed apart in the source
[7] = cited from earlier work; remark: listed apart in the source
[8] = daily injections of teriparatide 20 µg
[9] = indirect-response PK–PD model, teriparatide 20 μg sc, 360 patients
[10] = comparing 10th and 90th percentiles of body weight (51–80 kg), population PK
[11] = female, human, serum, sc, 20 ug

EC50, teriparatide concentration required to produce 50% of the maximum calcium effect (serum calcium [4]; indirect-response PK–PD model, serum teriparatide): 54 pg/mL
patients with a predose serum calcium >11.0 mg/dl (serum calcium [4]; teriparatide 20 μg): no
patients with serum calcium above the upper limit of normal (10.6 mg/dl) 4–6 h after dosing (serum calcium [4]; teriparatide 20 µg group, fifty patients, placebo 1.1%): 9.4%
persistent hypercalcemia (serum calcium [4]; teriparatide 20 μg sc daily, median 21 months' treatment): not observed
patients with a predose serum calcium value >10.6 mg/dl (serum calcium [4]; teriparatide 20 μg, 1/223 patients): 0.4%
total duration of exposure to the peptide ([5]; 20 μg sc once daily): approximately 4 h
duration of exposure above basal endogenous PTH concentrations (28 pg/ml) ([5]; 20 μg sc, molar basis, concentration–time profile extrapolated to infinite time): about 4 h
prolongation in Tmax in heavier patients [5, 10]: 2.3 min
reduction in Cmax in heavier patients [5, 10]: 26%
CL/F [5, 11]: ~1030 mL/min
Tmax [5, 11]: ~30 min
level at 3 h [5, 11]: < 0.05 ng/mL
slower rate of absorption, thigh vs abdominal wall injection ([5]; population PK covariate estimate, 20 μg sc): 21%
half-life based upon Ka (ln 2/Ka) ([5]; population PK model, 20 μg sc): 1.1 h
Molecule: CC[C@H](C)[C@H](NC(=O)[C@H](CCC(=O)O)NC(=O)[C@H](CO)NC(=O)[C@@H](NC(=O)[C@@H](N)CO)C(C)C)C(=O)N[C@@H](CCC(N)=O)C(=O)N[C@@H](CC(C)C)C(=O)N[C@@H](CCSC)C(=O)N[C@@H](Cc1cnc[nH]1)C(=O)N[C@@H](CC(N)=O)C(=O)N[C@@H](CC(C)C)C(=O)NCC(=O)N[C@@H](CCCCN)C(=O)N[C@@H](Cc1cnc[nH]1)C(=O)N[C@@H](CC(C)C)C(=O)N[C@@H](CC(N)=O)C(=O)N[C@@H](CO)C(=O)N[C@@H](CCSC)C(=O)N[C@@H](CCC(=O)O)C(=O)N[C@@H](CCCN=C(N)N)C(=O)N[C@H](C(=O)N[C@@H](CCC(=O)O)C(=O)N[C@@H](Cc1c[nH]c2ccccc12)C(=O)N[C@@H](CC(C)C)C(=O)N[C@@H](CCCN=C(N)N)C(=O)N[C@@H](CCCCN)C(=O)N[C@@H](CCCCN)C(=O)N[C@@H](CC(C)C)C(=O)N[C@@H](CCC(N)=O)C(=O)N[C@@H](CC(=O)O)C(=O)N[C@H](C(=O)N[C@@H](Cc1cnc[nH]1)C(=O)N[C@@H](CC(N)=O)C(=O)N[C@@H](Cc1ccccc1)C(=O)O)C(C)C)C(C)C [teriparatide, recombinant human parathyroid hormone (rhPTH[1–34])]
Abdominal pain [1]: 48 (8.9%) n (%)
Anorexia [1]: 8 (1.5%) n (%)
Arrhythmias [1]: 9 (1.7%) n (%)
Constipation [1]: 32 (5.9%) n (%)
Depression [1]: 21 (3.9%) n (%)
Headache [1]: 44 (8.1%) n (%)
Hypertension [1]: 41 (7.6%) n (%)
Nausea [1]: 51 (9.4%) n (%)
Pancreatitis [1]: 1 (0.2%) n (%)
Peptic ulcer/gastritis [1]: 8 (1.5%) n (%)
Vomiting [1]: 19 (3.5%) n (%)
sustained elevated serum calcium concentrations (serum calcium [2]): sustained elevated serum calcium concentrations occurred
bioavailability [3]: 95%
half-life following injection [3]: 1 h
time to peak concentration following injection [3]: 30 min
true elimination half-life following intravenous administration ([3]; intravenous): 5 min
predose serum calcium, mean ± SE (serum calcium [4]; 1 month, teriparatide 20 μg): 9.19 ± 0.03 mg/dL
predose serum calcium, mean ± SE (serum calcium [4]; 3 months, teriparatide 20 μg): 9.12 ± 0.08 mg/dL
predose serum calcium, mean ± SE (serum calcium [4]; 6 months, teriparatide 20 μg): 9.29 ± 0.03 mg/dL
predose serum calcium, mean ± SE (serum calcium [4]; 12 months, teriparatide 20 μg): 9.40 ± 0.03 mg/dL
predose serum calcium, mean ± SE (serum calcium [4]; 18 months, teriparatide 20 μg): 9.30 ± 0.08 mg/dL
predose serum calcium, mean ± SE (serum calcium [4]; 24 months, teriparatide 20 μg): 9.26 ± 0.05 mg/dL
time after dosing at which serum calcium begins to increase (serum calcium [4]; [8]): approximately 2 h
time of maximum serum calcium concentration/effect after dosing (serum calcium [4]; [8]): 4.25 h
Emax, maximum calcemic response (serum calcium [4]; indirect-response PK–PD model, 62% CV): 19.5%
Kin, zero-order production rate for change in serum calcium (serum calcium [4]; [9]): 1.1 mg/(dl · hour)
Kout, first-order dissipation rate for calcium response (serum calcium [4]; [9]): 0.12 h⁻¹
time after dosing at which serum calcium begins to decline (serum calcium [4]; teriparatide 20 µg sc daily): approximately 6 h
time after each dose by which serum calcium returned to predose levels (serum calcium [4]; teriparatide 20 µg sc daily): 16 to 24 h

Molecule: parathyroid hormone [PTH]
half-life (clearance of the endogenous hormone) [6]: < 2 min

Molecule: rhPTH(1–84): full human recombinant PTH, available for treatment of osteoporosis in some countries at a daily dose of 100 μg
bioavailability [7]: 55%
apparent terminal half-life ([7]; sc): 1.5 to 2.5 h
time of first peak of serum concentration–time profile after dosing ([7]; single-dose sc, dose range 0.02–5.0 μg/kg): 5 to 10 min
